The assay deals with Muscarinic acetylcholine receptor M2 (Homo sapiens) (UniProt P08172). Nature of the assay: ACh response enhancement at M2 – CHO cells, human M2, selectivity assay for M5 PAM project (AID 651924). In short, it runs like this: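 material = CHO-K1 hM2/Gqi5 cells | buffer or medium = HBSS with HEPES and probenecid, pH 7.4 | also added = acetylcholine EC20 | doses = final DMSO 0.3% | schedule = 1.5 min compound, 50 s agonist, 25 °C | detection = calcium fluorescence with Fluo-4 AM, dye loaded 45–60 min at 37 °C | read-out = % of maximal acetylcholine response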
Chain of Muscarinic acetylcholine receptor M2 (Homo sapiens) (P08172 whole entry, looked up): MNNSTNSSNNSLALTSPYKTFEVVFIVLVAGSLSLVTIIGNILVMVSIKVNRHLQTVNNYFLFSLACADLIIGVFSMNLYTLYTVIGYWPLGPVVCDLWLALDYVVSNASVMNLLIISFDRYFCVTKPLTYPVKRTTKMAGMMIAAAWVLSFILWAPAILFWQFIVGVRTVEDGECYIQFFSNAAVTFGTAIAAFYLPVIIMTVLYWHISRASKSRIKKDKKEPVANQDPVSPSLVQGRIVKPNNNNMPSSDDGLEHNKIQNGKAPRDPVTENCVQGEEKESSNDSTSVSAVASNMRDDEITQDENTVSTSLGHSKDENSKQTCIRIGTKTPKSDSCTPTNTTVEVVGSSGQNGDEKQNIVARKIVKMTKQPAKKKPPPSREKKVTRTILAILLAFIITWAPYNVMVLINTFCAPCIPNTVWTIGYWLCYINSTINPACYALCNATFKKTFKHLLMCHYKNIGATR

Active and inactive are the calls of the source. No rule for the calls is given here.

Turning to `O=C1C(=O)N(CCOc2ccccc2)c2ccc(OC(F)(F)F)cc21`, the outcome was inactive.

(Values after PubChem BioAssay AID651924 (Vanderbilt Specialized Chemistry Center, 2012).)
